Assay results from ChEMBL document CHEMBL4627266, “Design and biological evaluation of a novel type of potential multi-targeting antimicrobial sulfanilamide hybrids in combination of pyrimidine and azoles” (Bioorg Med Chem Lett, 2020).
≈ marks a conversion by molar mass, not a printed value. Calls of active or inactive are those of the source. The calls are words filed in the database; no cut-off is given here.

What was measured:
Staphylococcus aureus [1] = experiment: Antibacterial activity against methicillin-resistant Staphylococcus aureus by two fold serial microbroth dilution method; format: functional
Summary of the method: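 Two-fold serial microbroth dilution in microdilution plates, run per CLSI, with clinical antibacterial drugs as positive controls. The MRSA strain was a drug-resistant clinical isolate from infected patients. MIC (μg/mL) was read as the lowest concentration giving complete inhibition of visible bacterial growth.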

Staphylococcus aureus [2] = experiment: Antibacterial activity against Staphylococcus aureus by two fold serial microbroth dilution method; format: functional
Summary of the method: (§1)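 Two-fold serial dilution in microdilution plates (micro broth dilution) following CLSI. Panel includes clinical drug-resistant isolates and ATCC reference strains. Clinical drugs were run as positive controls.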

Staphylococcus aureus [3] = experiment: Antibacterial activity against Staphylococcus aureus ATCC 25923 by two fold serial microbroth dilution method; format: functional; summary of the method: as §1
Enterococcus faecalis [4] = experiment: Antibacterial activity against Enterococcus faecalis by two fold serial microbroth dilution method; format: functional; summary of the method: as §1
Klebsiella pneumoniae = experiment: Antibacterial activity against Klebsiella pneumoniae by two fold serial microbroth dilution method; format: functional; summary of the method: as §1
Escherichia coli [5] = experiment: Antibacterial activity against Escherichia coli by two fold serial microbroth dilution method; format: functional; summary of the method: as §1
Escherichia coli [6] = experiment: Antibacterial activity against Escherichia coli ATCC 25922 by two fold serial microbroth dilution method; format: functional; summary of the method: as §1
Pseudomonas aeruginosa [7] = experiment: Antibacterial activity against Pseudomonas aeruginosa by two fold serial microbroth dilution method; format: functional; summary of the method: as §1
Pseudomonas aeruginosa [8] = experiment: Antibacterial activity against Pseudomonas aeruginosa ATCC 27853 by two fold serial microbroth dilution method; format: functional; summary of the method: as §1
Acinetobacter baumannii = experiment: Antibacterial activity against Acinetobacter baumannii by two fold serial microbroth dilution method; format: functional; summary of the method: as §1
Enterococcus faecalis [9] = experiment: Antibacterial activity against Enterococcus faecalis measured after 16 passages by microbroth dilution method; format: functional, organism-based
Staphylococcus aureus [10] = experiment: Antibacterial activity against Staphylococcus aureus ATCC 29213 by two fold serial microbroth dilution method; format: functional; summary of the method: as §1
Candida albicans [11] = experiment: Antifungal activity against Candida albicans by two fold serial microbroth dilution method; format: functional
Summary of the method: (§2)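 Antifungal MIC by two-fold serial dilution following CLSI, with a clinical drug as positive control. Panel includes clinical drug-resistant fungal isolates.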

Candida tropicalis = experiment: Antifungal activity against Candida tropicalis by two fold serial microbroth dilution method; format: functional; summary of the method: as §2
Aspergillus fumigatus = experiment: Antifungal activity against Aspergillus fumigatus by two fold serial microbroth dilution method; format: functional; summary of the method: as §2
Candida albicans [12] = experiment: Antifungal activity against Candida albicans ATCC 90023 by two fold serial microbroth dilution method; format: functional; summary of the method: as §2

Question: How did the MIC (Staphylococcus aureus [1]) turn out when CCn1cc(C(=O)O)c(=O)c2cc(F)c(N3CCNCC3)cc21 [NORFLOXACIN] was run?
Answer: Its MIC is 8 mg/L (≈ 25.1 µM).

Question: What about the MIC (Staphylococcus aureus [2]) of the same compound?
Answer: The MIC was 0.5 mg/L (≈ 1.57 µM).

Question: What about the MIC (Staphylococcus aureus [3]) of the same compound?
Answer: Its MIC is 1 mg/L (≈ 3.13 µM).

Question: What about the MIC (Enterococcus faecalis [4]) of the same compound?
Answer: The MIC was 4 mg/L (≈ 12.5 µM).

Question: What about the MIC (Klebsiella pneumoniae) of the same compound?
Answer: Its MIC is 4 mg/L (≈ 12.5 µM).

Question: What about the MIC (Escherichia coli [5]) of the same compound?
Answer: Its MIC is 16 mg/L (≈ 50.1 µM).

Question: What about the MIC (Escherichia coli [6]) of the same compound?
Answer: Its MIC is 8 mg/L (≈ 25.1 µM).

Question: And the MIC (Pseudomonas aeruginosa [7])?
Answer: The MIC was 2 mg/L (≈ 6.26 µM).

Question: And the MIC (Pseudomonas aeruginosa [8])?
Answer: The MIC was 0.5 mg/L (≈ 1.57 µM).

Question: And the MIC (Acinetobacter baumannii)?
Answer: Its MIC is 8 mg/L (≈ 25.1 µM).

Question: What about the Activity (Enterococcus faecalis [9]) of the same compound?
Answer: Its Activity is “inactive”.

Question: And the MIC (Staphylococcus aureus [10])?
Answer: The MIC was 2 mg/L (≈ 6.26 µM).

Question: How did the MIC (Staphylococcus aureus [1]) turn out when Cc1ccc2c(ccn2-c2ccnc(NS(=O)(=O)c3ccc(N)cc3)n2)c1 was run?
Answer: The MIC was 4 mg/L (≈ 10.5 µM).

Question: What about the MIC (Staphylococcus aureus [2]) of the same compound?
Answer: The MIC was 16 mg/L (≈ 42.2 µM).

Question: And the MIC (Staphylococcus aureus [3])?
Answer: The MIC was 4 mg/L (≈ 10.5 µM).

Question: And the MIC (Enterococcus faecalis [4])?
Answer: Its MIC is 8 mg/L (≈ 21.1 µM).

Question: What about the MIC (Klebsiella pneumoniae) of the same compound?
Answer: The MIC was 8 mg/L (≈ 21.1 µM).

Question: What about the MIC (Escherichia coli [5]) of the same compound?
Answer: The MIC was 8 mg/L (≈ 21.1 µM).

Question: What about the MIC (Escherichia coli [6]) of the same compound?
Answer: The MIC was 32 mg/L (≈ 84.3 µM).

Question: What about the MIC (Pseudomonas aeruginosa [7]) of the same compound?
Answer: The MIC was 4 mg/L (≈ 10.5 µM).

Question: What about the MIC (Pseudomonas aeruginosa [8]) of the same compound?
Answer: Its MIC is 4 mg/L (≈ 10.5 µM).

Question: What about the MIC (Acinetobacter baumannii) of the same compound?
Answer: Its MIC is 64 mg/L (≈ 169 µM).

Question: And the MIC (Candida albicans [11])?
Answer: Its MIC is 2 to 8 mg/L (≈ 5.27 to 21.1 µM).

Question: What about the MIC (Candida tropicalis) of the same compound?
Answer: The MIC was 2 to 8 mg/L (≈ 5.27 to 21.1 µM).

Question: And the MIC (Aspergillus fumigatus)?
Answer: Its MIC is 2 to 8 mg/L (≈ 5.27 to 21.1 µM).

Question: What about the MIC (Staphylococcus aureus [10]) of the same compound?
Answer: Its MIC is 16 mg/L (≈ 42.2 µM).

Question: With CCCc1nccn1-c1ccnc(NS(=O)(=O)c2ccc(N)cc2)n1 as the compound, how does the MIC (Staphylococcus aureus [1]) read?
Answer: Its MIC is 16 mg/L (≈ 44.6 µM).

Question: What about the MIC (Staphylococcus aureus [2]) of the same compound?
Answer: Its MIC is 8 mg/L (≈ 22.3 µM).

Question: And the MIC (Staphylococcus aureus [3])?
Answer: Its MIC is 64 mg/L (≈ 179 µM).

Question: And the MIC (Enterococcus faecalis [4])?
Answer: The MIC was 64 mg/L (≈ 179 µM).

Question: And the MIC (Klebsiella pneumoniae)?
Answer: The MIC was 64 mg/L (≈ 179 µM).

Question: And the MIC (Escherichia coli [5])?
Answer: Its MIC is 16 mg/L (≈ 44.6 µM).

Question: And the MIC (Escherichia coli [6])?
Answer: Its MIC is 128 mg/L (≈ 357 µM).

Question: What about the MIC (Pseudomonas aeruginosa [7]) of the same compound?
Answer: The MIC was 128 mg/L (≈ 357 µM).

Question: What about the MIC (Pseudomonas aeruginosa [8]) of the same compound?
Answer: The MIC was 128 mg/L (≈ 357 µM).

Question: What about the MIC (Acinetobacter baumannii) of the same compound?
Answer: The MIC was 32 mg/L (≈ 89.3 µM).

Question: And the MIC (Candida albicans [12])?
Answer: Its MIC is 4 mg/L (≈ 11.2 µM).

Question: And the MIC (Staphylococcus aureus [10])?
Answer: The MIC was 8 mg/L (≈ 22.3 µM).

Question: For Cc1cc2ncn(-c3ccnc(NS(=O)(=O)c4ccc(N)cc4)n3)c2cc1C, which MIC (Staphylococcus aureus [1]) is on record?
Answer: Its MIC is 64 mg/L (≈ 162 µM).

Question: And the MIC (Staphylococcus aureus [2])?
Answer: The MIC was 256 mg/L (≈ 649 µM).

Question: What about the MIC (Staphylococcus aureus [3]) of the same compound?
Answer: Its MIC is 256 mg/L (≈ 649 µM).

Question: What about the MIC (Enterococcus faecalis [4]) of the same compound?
Answer: The MIC was 256 mg/L (≈ 649 µM).

Question: And the MIC (Klebsiella pneumoniae)?
Answer: Its MIC is 256 mg/L (≈ 649 µM).

Question: What about the MIC (Escherichia coli [5]) of the same compound?
Answer: The MIC was 256 mg/L (≈ 649 µM).

Question: What about the MIC (Escherichia coli [6]) of the same compound?
Answer: The MIC was 512 mg/L (≈ 1300 µM).

Question: And the MIC (Pseudomonas aeruginosa [7])?
Answer: Its MIC is 256 mg/L (≈ 649 µM).

Question: And the MIC (Pseudomonas aeruginosa [8])?
Answer: Its MIC is 128 mg/L (≈ 324 µM).

Question: And the MIC (Acinetobacter baumannii)?
Answer: Its MIC is 128 mg/L (≈ 324 µM).

Question: What about the MIC (Staphylococcus aureus [10]) of the same compound?
Answer: The MIC was 128 mg/L (≈ 324 µM).

Question: Which MIC (Staphylococcus aureus [1]) does the source give for CCc1nccn1-c1ccnc(NS(=O)(=O)c2ccc(N)cc2)n1 here?
Answer: The MIC was 128 mg/L (≈ 372 µM).

Question: What about the MIC (Staphylococcus aureus [2]) of the same compound?
Answer: The MIC was 128 mg/L (≈ 372 µM).

Question: And the MIC (Staphylococcus aureus [3])?
Answer: Its MIC is 128 mg/L (≈ 372 µM).

Question: And the MIC (Enterococcus faecalis [4])?
Answer: Its MIC is 64 mg/L (≈ 186 µM).

Question: What about the MIC (Klebsiella pneumoniae) of the same compound?
Answer: The MIC was 64 mg/L (≈ 186 µM).

Question: What about the MIC (Escherichia coli [5]) of the same compound?
Answer: The MIC was 128 mg/L (≈ 372 µM).

Question: And the MIC (Escherichia coli [6])?
Answer: Its MIC is 512 mg/L (≈ 1490 µM).

Question: What about the MIC (Pseudomonas aeruginosa [7]) of the same compound?
Answer: The MIC was 128 mg/L (≈ 372 µM).

Question: What about the MIC (Pseudomonas aeruginosa [8]) of the same compound?
Answer: Its MIC is 128 mg/L (≈ 372 µM).

Question: And the MIC (Acinetobacter baumannii)?
Answer: Its MIC is 64 mg/L (≈ 186 µM).

Question: What about the MIC (Staphylococcus aureus [10]) of the same compound?
Answer: The MIC was 64 mg/L (≈ 186 µM).

Question: Which MIC (Staphylococcus aureus [1]) does the source give for CC(C)c1nccn1-c1ccnc(NS(=O)(=O)c2ccc(N)cc2)n1 here?
Answer: Its MIC is 32 mg/L (≈ 89.3 µM).

Question: What about the MIC (Staphylococcus aureus [2]) of the same compound?
Answer: Its MIC is 256 mg/L (≈ 714 µM).

Question: And the MIC (Staphylococcus aureus [3])?
Answer: Its MIC is 256 mg/L (≈ 714 µM).

Question: What about the MIC (Enterococcus faecalis [4]) of the same compound?
Answer: Its MIC is 128 mg/L (≈ 357 µM).

Question: What about the MIC (Klebsiella pneumoniae) of the same compound?
Answer: Its MIC is 256 mg/L (≈ 714 µM).

Question: And the MIC (Escherichia coli [5])?
Answer: Its MIC is 64 mg/L (≈ 179 µM).

Question: What about the MIC (Escherichia coli [6]) of the same compound?
Answer: Its MIC is 128 mg/L (≈ 357 µM).

Question: And the MIC (Pseudomonas aeruginosa [7])?
Answer: The MIC was 128 mg/L (≈ 357 µM).

Question: And the MIC (Pseudomonas aeruginosa [8])?
Answer: Its MIC is 32 mg/L (≈ 89.3 µM).

Question: What about the MIC (Acinetobacter baumannii) of the same compound?
Answer: The MIC was 64 mg/L (≈ 179 µM).

Question: What about the MIC (Staphylococcus aureus [10]) of the same compound?
Answer: Its MIC is 32 mg/L (≈ 89.3 µM).

Question: How did the MIC (Staphylococcus aureus [1]) turn out when Cc1ncc([N+](=O)[O-])n1-c1ccnc(NS(=O)(=O)c2ccc(N)cc2)n1 was run?
Answer: The MIC was 64 mg/L (≈ 170 µM).

Question: And the MIC (Staphylococcus aureus [2])?
Answer: Its MIC is 128 mg/L (≈ 341 µM).

Question: What about the MIC (Staphylococcus aureus [3]) of the same compound?
Answer: Its MIC is 128 mg/L (≈ 341 µM).

Question: What about the MIC (Enterococcus faecalis [4]) of the same compound?
Answer: The MIC was 128 mg/L (≈ 341 µM).

Question: What about the MIC (Klebsiella pneumoniae) of the same compound?
Answer: Its MIC is 64 mg/L (≈ 170 µM).

Question: And the MIC (Escherichia coli [5])?
Answer: Its MIC is 128 mg/L (≈ 341 µM).

Question: What about the MIC (Escherichia coli [6]) of the same compound?
Answer: The MIC was 256 mg/L (≈ 682 µM).

Question: What about the MIC (Pseudomonas aeruginosa [7]) of the same compound?
Answer: The MIC was 256 mg/L (≈ 682 µM).

Question: What about the MIC (Pseudomonas aeruginosa [8]) of the same compound?
Answer: The MIC was 128 mg/L (≈ 341 µM).

Question: And the MIC (Acinetobacter baumannii)?
Answer: Its MIC is 64 mg/L (≈ 170 µM).

Question: What about the MIC (Staphylococcus aureus [10]) of the same compound?
Answer: Its MIC is 128 mg/L (≈ 341 µM).
